High-throughput results as filed in PubChem BioAssay.
Rpn11 block = inhibitors of human proteasome Rpn11; human 26S proteasome, Ub4-pepOG fluorescence polarization; 20S core pre-blocked with epoxomicin; calls only at 20 µM; 360,000 tested, 0.59% active; AID 588493;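 active means inhibition at 20 µM, scaled to each plate's controls, above about 33%, limit read from the data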
Target sequence (O00487 whole entry, looked up): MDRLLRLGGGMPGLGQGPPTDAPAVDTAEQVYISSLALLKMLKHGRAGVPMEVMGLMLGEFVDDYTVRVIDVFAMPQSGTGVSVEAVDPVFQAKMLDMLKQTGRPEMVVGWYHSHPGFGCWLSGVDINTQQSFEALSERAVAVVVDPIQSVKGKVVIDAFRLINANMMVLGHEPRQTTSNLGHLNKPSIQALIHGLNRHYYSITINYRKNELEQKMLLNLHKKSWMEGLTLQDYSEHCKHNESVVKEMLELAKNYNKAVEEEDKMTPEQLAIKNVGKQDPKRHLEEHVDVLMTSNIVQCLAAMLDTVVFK
TPT1 inh = blocks Candida albicans tRNA 2'-phosphotransferase. inhibition, % at 5 µM. 300,000 tested, 0.81% active. recombinant caTPT1, FP RNA substrate dephosphorylation;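 active means inhibition above the mean of all tested compounds plus 3 SD, set per screening campaign, cut at about 24% in these data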
HNF4A DNA FP = change in binding of human HNF4 alpha to DNA; P41235; HNF4a-FITC DNA binding, fluorescence polarization, 1 h; activity change, % at 10 µM; 360,000 tested, 0.3% active; AID 1224865; in the data active means activity change above about 30%, passing the limit was not always enough
UBC9 SUMO inh = blocks human SUMOylation mediated by UBC9 | inhibition, % at 35 µM | HTRF SUMOylation assay, SAE1/SAE2 + UBC9, in vitro | 290,000 tested, 0.36% active; in the data active means inhibition above about 50%, passing the limit was not always enough
Target sequence (P63279 whole entry, looked up): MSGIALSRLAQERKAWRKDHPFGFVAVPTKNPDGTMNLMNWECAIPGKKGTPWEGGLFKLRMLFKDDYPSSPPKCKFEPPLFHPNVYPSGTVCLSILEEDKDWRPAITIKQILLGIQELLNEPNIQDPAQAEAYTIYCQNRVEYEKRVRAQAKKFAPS
CSN inh = CSN deneddylation inhibition | inhibition, % at 12.5 µM | Purified CSN, SCF-Nedd8-OG deneddylation, fluorescence polarization | 360,000 tested, 0.38% active;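 active means pattern-corrected inhibition above about 35%, with an unprinted fluorescence ratio check between 0.5 and 1.5, limit read from the data, passing the limit was not always enough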
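assay system = purified human Csn5 enzyme expressed in HEK293T cells | amount = 0.24 nM enzyme | buffer or medium = Tris/NaCl/DTT buffer, pH 7.5 | reagent = 10 nM SCFSkp2-Nedd8OG | compound = one concentration, 12.5 µM, 0.25% DMSO | times = 90 min reaction at room temperature | signal = FP | read-out basis = % inhibition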
SENP1 FRET inh = blocks the human SENP1 SUMO protease catalytic domain | recombinant SENP1 catalytic domain, CyPet-SUMO1-YPet FRET cleavage | inhibition, % at 10 µM | 360,000 tested, 0.21% active | AID 624204;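 active means inhibition at least 30% at 10 µM, raw YFP signal under a set limit, fluorescence ratio 0.5 to 1.5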
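System: Recombinant human SENP1 catalytic domain, His6-tagged | Incubation: Enzyme reaction for 50 min at room temperature, dark | Medium: Tris pH 8 with BME, BSA, NP40 and catalase | Also added: 25 nM SUMO1 FRET substrate | Compound: 10 µM single point, 0.5% DMSO | Measured by: FRET fluorescence in CFP and YFP emission channels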
Large screens that a line does not name were inactive. Most compounds without a hit are left out; they make up all but 1.8% or so of the library.

Cc1cc(C)c(C(=O)OCC(=O)Nc2cccc(S(=O)(=O)N3CCCCC3)c2)c(C)c1	CSN inh active (no result: UBC9 SUMO inh)
Cc1csc(SCC(=O)Nc2cccc(S(=O)(=O)N3CCCC3)c2)n1	CSN inh 106.5
O=C(NCc1cn2ccccc2n1)c1ccc(Br)o1	none
CC1(C)CC(=O)C=C(c2ccc(-c3cccc(C(N)=O)c3)cc2)C1=O	none (no result: TPT1 inh, UBC9 SUMO inh)
COc1cccc(CNC(=O)CCC2CCCN(C/C=C/c3ccccc3OC)C2)c1 (stereo not given)	none
Cc1ccc(C2C(C(=O)c3cc4ccccc4o3)=C(O)C(=O)N2CCN(C)C)o1 (stereo not given)	none (no result: TPT1 inh, UBC9 SUMO inh)
CC1Sc2ccc(S(=O)(=O)N3CCC(C(=O)Nc4ccc(Cl)cc4)CC3)cc2NC1=O (stereo not given)	HNF4A DNA FP 40.5 (not shown: Rpn11 block)
O=C(c1[nH]c(C(F)(F)F)nc1-c1ccccc1)N1CCCN(Cc2ccc(F)cc2)CC1	CSN inh 76 (no result: TPT1 inh, UBC9 SUMO inh)
Cc1cccc(C)c1NC(=O)C(c1ccccc1F)n1c(=O)c(-c2ccco2)nc2ccccc21 (stereo not given)	HNF4A DNA FP 45 (no result: Rpn11 block, TPT1 inh, UBC9 SUMO inh)
COc1ccccc1Nc1nn2c(=O)c3ccc(C(=O)NCc4cccnc4)cc3nc2s1	HNF4A DNA FP 90.5, CSN inh 84.1
O=C(CC(=O)c1ccccc1)Nc1ccc(Cl)cc1	HNF4A DNA FP 41.8
CN(C)CCNS(=O)(=O)c1ccc2c3c(cccc13)C(=O)N2	UBC9 SUMO inh 52.8
CN(C)C=Nc1ccc2nn(-c3ccccc3)nc2c1	UBC9 SUMO inh 60
C=CCn1c(SCc2nc3sc(C(=O)O)c(C)c3c(=O)[nH]2)nnc1-c1ccc(F)cc1	none
COc1cccc(-n2c(SCc3cc(=O)oc4cc(O)c(O)cc34)nc3ccccc3c2=O)c1	UBC9 SUMO inh 79
Oc1ccc(Cl)cc1CNc1cccc2cccnc12	UBC9 SUMO inh 65.6
COC(=O)Cn1c(=NC(=O)c2cc(-c3cccs3)nc3ccccc23)sc2cc(S(N)(=O)=O)ccc21	none (not shown: Rpn11 block)
CC(C)c1ccc(CCNC(=O)CCNC(=O)c2ccc(Br)cc2)cc1	none
Cc1nn(-c2ccccc2)c(OC(=O)c2cccs2)c1S(=O)(=O)c1ccc([N+](=O)[O-])cc1	none
CCOc1ccccc1Oc1c(C)oc2c(CN3CCN(C)CC3)c(O)ccc2c1=O	UBC9 SUMO inh 50
Nc1cccc2nsnc12	UBC9 SUMO inh 88
O=C(COC(=O)c1ccc([N+](=O)[O-])s1)Nc1ncc(C(F)(F)F)cc1Cl	CSN inh 38
COC(=O)c1sc(N2CCN(c3ccc(Cl)cc3)CC2)nc1N	none
Cc1ccc(C(=O)N2CC(C)CC(C)C2)cc1S(=O)(=O)N1CCCCC1 (stereo not given)	none (no result: TPT1 inh, UBC9 SUMO inh)
COc1ccc(NS(=O)(=O)c2ccc3c(c2)[C@H]2C=CC[C@H]2[C@@H](c2ccc(C(=O)O)cc2)N3)cc1	UBC9 SUMO inh 54
O=C(Nc1ccc(C(F)(F)F)cc1)C1CCCCN1S(=O)(=O)c1ccccc1 (stereo not given)	none (no result: TPT1 inh, UBC9 SUMO inh)
CCOC(=O)N1CCN(C(=O)c2cccn3c(=O)c4cc(Cl)ccc4nc23)CC1	UBC9 SUMO inh 58
COc1ccccc1CNC(=O)C(NC(=O)c1ccccc1)C(C)C (stereo not given)	none
Cc1cc(NC(=O)Cn2c(=O)n(Cc3ccccc3)c(=O)c3ccccc32)no1	UBC9 SUMO inh 52.2
COc1ccccc1Nc1nn2c(=O)c3ccc(C(=O)N4CCCCC4)cc3nc2s1	none
O=C(Cn1c2ccccc2c(=O)c2cc([N+](=O)[O-])ccc21)Nc1ccccc1Cl	UBC9 SUMO inh 51
COc1ccc(COc2ccc3c(C)cc(=O)oc3c2)cc1	none
CCOc1ccc(NC(=O)CCC(=O)Oc2ccc(C)cc2)cc1	none
Nc1c(C(=O)NCc2ccccc2)c2nc3ccccc3nc2n1CCCN1CCOCC1	UBC9 SUMO inh 98
COc1cc(-c2cc(O)c(-c3ccc4ccccc4n3)c(=O)[nH]2)cc(OC)c1OC	CSN inh 58 (not shown: Rpn11 block, TPT1 inh, UBC9 SUMO inh)
COc1ccc(Nc2nc(-c3ccc(OC)cc3)cs2)cc1	none
CNc1nc2cc([N+](=O)[O-])c([N+](=O)[O-])cc2nc1NC	SENP1 FRET inh 43
Cc1cc(SCc2ccc(Cl)cc2)nc(=O)[nH]1	none
CCn1c(CNC(=O)COc2ccc(C(C)C)cc2)nnc1SCC(=O)NC1CCCCC1C (stereo not given)	CSN inh 70
